Calls of active or inactive are those of the source. The calls are words filed in the database; no cut-off is given here.
Key:
[1] = Glutathione reactivity assessed as adduct formation of the compound
Hepatitis B virus [2] = experiment: Antiviral activity against HBV infected in hydrodynamic injection BALB/c mouse model assessed as reduction of viral DNA copy numbers in liver at 3 to 12.5 mg/kg, po bid after 5 days by real-time PCR method; type: functional, organism-based
Procedure, shortened: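 Female BALB/c mice hydrodynamically injected via tail vein with replication-competent HBV DNA plasmid. From 20 h post-injection, dosed orally for 5 days: 3 or 12.5 mg/kg twice daily, with vehicle and entecavir 0.1 mg/kg once daily as controls. Liver HBV DNA copies measured by real-time qPCR; six mice per group, SEM.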

[3] = Volume of distribution at steady state in mouse at 1 mg/kg, iv by LC-MS/MS analysis; type: ADME, organism-based; conditions: in vivo, read-out: Vdss
Procedure, shortened: (§1)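 Single-dose mouse PK following standard procedures: IV 1 mg/kg and PO 3 mg/kg. Plasma CL, Vss, IV t1/2, PO Cmax, AUC(0−∞) in plasma (IV and PO) and liver (PO), and oral bioavailability F derived. Liver/plasma ratio uses the PO AUC(0−∞) values.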

[4] = AUC (0 to infinity) in mouse plasma at 3 mg/kg, po by LC-MS/MS analysis; type: ADME, organism-based; design: dose 3 mg/kg, route oral, time infinity; procedure, shortened: as §1
[5] = Ratio of AUC (0 to infinity) in mouse liver at 3 mg/kg, po to AUC (0 to infinity) in mouse plasma at 3 mg/kg, po by LC-MS/MS analysis; type: ADME, organism-based; conditions: liver and plasma, read-out: Ratio AUC; procedure, shortened: as §1
[6] = Oral bioavailability in mouse at 3 mg/kg, by LC-MS/MS analysis; type: ADME, organism-based; conditions: in vivo; procedure, shortened: as §1
[7] = Base ionization constant, pKa of the compound; type: physicochemical
Hepatitis B virus [8] = experiment: Antiviral activity against HBV infected in human HepG2(2.2.15) cells assessed as decrease in HBV genome replication after 5 days by qPCR method; type: functional, cell-based; conditions: HepG2 2.2.15, 120 h
Procedure, shortened: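 HepG2.2.15 cells (stable HBV genome, Hep G2-derived; DMEM-F12, 10% FBS, penicillin/streptomycin, 0.5 mg/mL G418) seeded 3 × 10^4/well, incubated overnight at 37 °C. Compounds serially half-log diluted in DMSO, then in medium; final DMSO 0.5%. HBV DNA extracted and quantified by qPCR.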

[9] = Solubility of compound in phosphate buffer at pH 6.5 after one night incubation by HPLC-UV method; type: physicochemical
[10] = AUC (0 to infinity) in mouse liver at 3 mg/kg, po by LC-MS/MS analysis; type: ADME, organism-based; design: dose 3 mg/kg, time infinity, route oral; procedure, shortened: as §1
[11] = Fraction unbound in human plasma at 1000 nM after 5 hrs by LC-MS/MS analysis; type: ADME, cell-free
[12] = Half life in mouse at 1 mg/kg, iv by LC-MS/MS analysis; type: ADME, organism-based; conditions: in vivo; procedure, shortened: as §1
[13] = Fraction unbound in mouse plasma at 1000 nM after 5 hrs by LC-MS/MS analysis; type: ADME, cell-free
[14] = Permeability of the compound at 150 uM after 18 hrs by PAMPA; type: physicochemical; conditions: read-out: permeability
[15] = Cmax in mouse at 3 mg/kg, po by LC-MS/MS analysis; type: ADME, organism-based; design: dose 3 mg/kg, route oral; conditions: in vivo; procedure, shortened: as §1
[16] = Plasma clearance in mouse at 1 mg/kg, iv by LC-MS/MS analysis; type: ADME, organism-based; procedure, shortened: as §1
[17] = AUC (0 to infinity) in mouse at 1 mg/kg, iv by LC-MS/MS analysis; type: ADME, organism-based; design: dose 1 mg/kg, time infinity, route intravenous; conditions: in vivo; procedure, shortened: as §1
[18] = Apparent partition coefficient, log D of the compound at pH 7.4; type: physicochemical; conditions: octanol/water
[19] = Acid ionization constant, pKa of the compound; type: physicochemical
[20] = Selectivity index, ratio of CC50 for HBV infected human HepDE19 cells to EC50 for HBV infected in human HepG2(2.2.15) cells
Procedure, shortened: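 Selectivity index calculated as CC50 (HepDE19, CCK-8 viability after 5 days) divided by EC50 (HBV DNA reduction in HepG2.2.15 cells, qPCR).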

Hepatocyte = experiment: Induction of CYP3A4 mRNA expression in human primary hepatocyte after 24 hrs by real-time PCR relative to rifampicin; type: ADME, cell-based; design: concentration or dose not given beside the values; conditions: hepatocytes
Procedure, shortened: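 CYP3A4 mRNA levels measured in primary human hepatocytes and expressed relative to the positive control rifampicin at 10 μM.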

[21] = Cytotoxicity against HBV infected human HepDE19 cells assessed as decrease in cell viability after 5 days by CCK8 assay; type: cell-based
Procedure, shortened: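 Tetracycline-inducible HBV HepDE19 cells seeded 5 × 10^3/well and treated with compounds. After 5 days, viability read by CCK-8 (2 h, 37 °C; absorbance 450 and 630 nm).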

Cytochrome P450 3A4 [22] = molecular target: T1, Cytochrome P450 3A4 (Homo sapiens, UniProt P08684); experiment: Time dependent inhibition of CYP3A4 (unknown origin); type: ADME
T1 sequence (P08684 whole entry): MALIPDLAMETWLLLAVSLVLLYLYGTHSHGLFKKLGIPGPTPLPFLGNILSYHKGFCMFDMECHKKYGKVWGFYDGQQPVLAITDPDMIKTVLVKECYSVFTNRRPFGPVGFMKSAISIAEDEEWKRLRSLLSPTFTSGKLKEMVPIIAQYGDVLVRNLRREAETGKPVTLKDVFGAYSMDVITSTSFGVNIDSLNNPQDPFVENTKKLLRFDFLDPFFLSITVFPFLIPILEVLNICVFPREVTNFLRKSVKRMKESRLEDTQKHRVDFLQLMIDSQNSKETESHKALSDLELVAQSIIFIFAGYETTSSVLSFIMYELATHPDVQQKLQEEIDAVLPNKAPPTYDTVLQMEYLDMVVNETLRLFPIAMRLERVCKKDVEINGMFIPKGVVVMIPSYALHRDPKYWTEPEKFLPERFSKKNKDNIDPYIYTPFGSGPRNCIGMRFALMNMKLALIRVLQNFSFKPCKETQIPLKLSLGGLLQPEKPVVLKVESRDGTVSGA

[23] = molecular target: Voltage-gated inwardly rectifying potassium channel KCNH2 (Homo sapiens, UniProt Q12809); experiment: (§2) Inhibition of human ERG
Chain of Voltage-gated inwardly rectifying potassium channel KCNH2 (Q12809 whole entry): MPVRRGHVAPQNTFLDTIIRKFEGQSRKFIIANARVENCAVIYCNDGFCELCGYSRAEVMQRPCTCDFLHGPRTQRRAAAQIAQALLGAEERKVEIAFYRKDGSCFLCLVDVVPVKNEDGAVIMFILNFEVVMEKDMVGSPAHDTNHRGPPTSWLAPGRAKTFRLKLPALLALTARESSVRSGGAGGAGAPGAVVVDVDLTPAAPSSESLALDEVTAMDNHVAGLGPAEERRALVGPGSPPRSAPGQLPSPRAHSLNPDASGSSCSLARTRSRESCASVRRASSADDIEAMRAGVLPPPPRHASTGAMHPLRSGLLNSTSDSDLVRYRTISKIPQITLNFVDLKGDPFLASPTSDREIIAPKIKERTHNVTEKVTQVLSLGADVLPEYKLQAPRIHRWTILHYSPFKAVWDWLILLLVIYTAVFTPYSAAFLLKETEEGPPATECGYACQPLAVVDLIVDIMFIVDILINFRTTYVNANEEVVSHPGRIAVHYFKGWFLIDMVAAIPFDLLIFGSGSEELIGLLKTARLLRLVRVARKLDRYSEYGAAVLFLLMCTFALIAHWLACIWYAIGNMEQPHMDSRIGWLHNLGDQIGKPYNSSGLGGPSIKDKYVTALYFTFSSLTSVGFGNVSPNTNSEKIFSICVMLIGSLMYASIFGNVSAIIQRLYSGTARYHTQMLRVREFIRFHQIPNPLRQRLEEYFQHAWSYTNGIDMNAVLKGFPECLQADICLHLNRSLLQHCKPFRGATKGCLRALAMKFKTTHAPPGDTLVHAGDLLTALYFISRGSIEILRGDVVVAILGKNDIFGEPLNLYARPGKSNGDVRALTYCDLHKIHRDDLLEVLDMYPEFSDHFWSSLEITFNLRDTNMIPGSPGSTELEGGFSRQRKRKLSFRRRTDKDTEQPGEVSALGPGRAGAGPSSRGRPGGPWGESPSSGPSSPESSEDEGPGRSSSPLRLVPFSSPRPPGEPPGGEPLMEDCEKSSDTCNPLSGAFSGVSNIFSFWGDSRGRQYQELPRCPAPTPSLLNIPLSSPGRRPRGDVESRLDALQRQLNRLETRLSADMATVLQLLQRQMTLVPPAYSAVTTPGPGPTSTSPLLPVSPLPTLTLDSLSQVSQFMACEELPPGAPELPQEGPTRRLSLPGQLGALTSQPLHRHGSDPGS

hERG (KCNH2) = hERG (KCNH2) (Homo sapiens, UniProt Q12809); experiment: as §2
Chain of hERG (KCNH2) (Q12809 whole entry): as above

Salmonella typhimurium = experiment: Mutagenicity in Salmonella typhimurium by Ames test; type: toxicity; conditions: salmonella enterica subsp. enterica serovar typhimurium
Cytochrome P450 2D6 = Cytochrome P450 2D6 (Homo sapiens, UniProt P10635); experiment: Inhibition of CYP2D6 (unknown origin); type: ADME
Chain of Cytochrome P450 2D6 (P10635 whole entry): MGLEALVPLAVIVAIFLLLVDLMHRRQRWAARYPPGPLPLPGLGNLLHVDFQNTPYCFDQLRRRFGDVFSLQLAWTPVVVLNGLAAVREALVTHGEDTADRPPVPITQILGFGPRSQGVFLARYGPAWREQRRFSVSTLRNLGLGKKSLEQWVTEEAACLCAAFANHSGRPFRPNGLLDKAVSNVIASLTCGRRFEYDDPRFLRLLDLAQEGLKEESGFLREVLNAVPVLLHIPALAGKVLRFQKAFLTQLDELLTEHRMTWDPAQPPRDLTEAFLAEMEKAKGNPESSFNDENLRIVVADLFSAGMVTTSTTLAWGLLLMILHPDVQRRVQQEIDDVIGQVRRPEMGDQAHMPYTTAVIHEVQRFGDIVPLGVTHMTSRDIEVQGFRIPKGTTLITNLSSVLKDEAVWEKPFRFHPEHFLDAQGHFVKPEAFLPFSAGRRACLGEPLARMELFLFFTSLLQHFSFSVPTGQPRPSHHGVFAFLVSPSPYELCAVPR
Procedure, shortened: (§3)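 CYP inhibition IC50 measured in a panel of five enzymes: CYP3A4, 2D6, 2C9, 2C19 and 1A2.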

Cytochrome P450 2C9 = Cytochrome P450 2C9 (Homo sapiens, UniProt P11712); experiment: Inhibition of CYP2C9 (unknown origin); type: ADME; procedure, shortened: as §3
Chain of Cytochrome P450 2C9 (P11712 whole entry): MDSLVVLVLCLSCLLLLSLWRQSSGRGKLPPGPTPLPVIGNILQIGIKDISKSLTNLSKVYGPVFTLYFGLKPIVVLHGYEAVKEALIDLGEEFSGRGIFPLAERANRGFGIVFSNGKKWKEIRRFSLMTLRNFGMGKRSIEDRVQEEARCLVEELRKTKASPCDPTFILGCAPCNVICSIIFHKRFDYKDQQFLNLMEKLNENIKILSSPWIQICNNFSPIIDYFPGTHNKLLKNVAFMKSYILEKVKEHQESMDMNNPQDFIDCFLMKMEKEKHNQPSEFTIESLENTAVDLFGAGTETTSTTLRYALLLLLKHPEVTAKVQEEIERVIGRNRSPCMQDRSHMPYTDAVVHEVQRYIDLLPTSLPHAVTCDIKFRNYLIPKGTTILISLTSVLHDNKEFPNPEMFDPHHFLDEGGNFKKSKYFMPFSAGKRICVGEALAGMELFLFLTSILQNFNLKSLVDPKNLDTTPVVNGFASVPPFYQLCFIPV

Cytochrome P450 2C19 = Cytochrome P450 2C19 (Homo sapiens, UniProt P33261); experiment: Inhibition of CYP2C19 (unknown origin); type: ADME; procedure, shortened: as §3
Chain of Cytochrome P450 2C19 (P33261 whole entry): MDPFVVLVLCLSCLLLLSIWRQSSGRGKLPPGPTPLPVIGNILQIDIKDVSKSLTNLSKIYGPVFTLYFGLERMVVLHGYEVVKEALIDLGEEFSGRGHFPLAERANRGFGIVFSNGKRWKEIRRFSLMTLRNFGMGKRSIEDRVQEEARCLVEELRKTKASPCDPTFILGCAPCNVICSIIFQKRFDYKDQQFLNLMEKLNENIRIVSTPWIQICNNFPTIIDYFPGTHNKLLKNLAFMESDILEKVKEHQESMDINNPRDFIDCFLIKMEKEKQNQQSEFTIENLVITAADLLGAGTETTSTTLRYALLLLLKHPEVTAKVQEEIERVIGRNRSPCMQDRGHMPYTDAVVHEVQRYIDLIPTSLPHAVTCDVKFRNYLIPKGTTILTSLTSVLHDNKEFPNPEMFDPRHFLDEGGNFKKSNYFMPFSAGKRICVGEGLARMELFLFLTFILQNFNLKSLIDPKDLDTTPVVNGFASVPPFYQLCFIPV

Cytochrome P450 1A2 = molecular target: T2, Cytochrome P450 1A2 (Homo sapiens, UniProt P05177); experiment: Inhibition of CYP1A2 (unknown origin); type: ADME; procedure, shortened: as §3
T2 sequence (P05177 whole entry): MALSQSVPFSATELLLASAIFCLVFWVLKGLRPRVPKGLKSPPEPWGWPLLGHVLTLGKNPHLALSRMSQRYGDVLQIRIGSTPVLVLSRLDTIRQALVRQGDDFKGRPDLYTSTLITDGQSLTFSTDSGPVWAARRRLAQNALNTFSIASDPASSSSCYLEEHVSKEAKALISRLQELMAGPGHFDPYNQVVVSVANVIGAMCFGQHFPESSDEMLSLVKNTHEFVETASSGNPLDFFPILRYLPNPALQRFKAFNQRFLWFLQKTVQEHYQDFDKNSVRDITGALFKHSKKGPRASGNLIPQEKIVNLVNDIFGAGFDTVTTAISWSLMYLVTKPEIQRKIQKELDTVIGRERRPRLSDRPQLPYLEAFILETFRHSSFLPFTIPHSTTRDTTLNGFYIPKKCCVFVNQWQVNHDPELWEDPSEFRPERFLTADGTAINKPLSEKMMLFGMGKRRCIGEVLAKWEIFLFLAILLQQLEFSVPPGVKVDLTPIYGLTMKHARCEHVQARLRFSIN

Cytochrome P450 3A4 [24] = molecular target: T1, Cytochrome P450 3A4; experiment: Inhibition of CYP3A4 (unknown origin); type: ADME; procedure, shortened: as §3

Row | Structure (SMILES) | Vd [3] | AUC(0-inf) [4] | Kp [5] | pKa [7] | EC50 (Hepatitis B virus [8]) | solubility [9] | AUC(0-inf) [10] | fraction unbound at 5 h, 1 µM [11] | half-life [12] | fraction unbound at 5 h, 1 µM [13] | Papp at 18 h, 150 µM [14] | Cmax [15] | logD [18] | pKa [19] | Ratio CC50/EC50 [20] | Activity (Hepatocyte) | CC50 at 120 h [21] | also measured
1 | COC(=O)C1=C(CN2CCOC[C@H]2C(=O)O)NC(c2nccs2)=N[C@H]1c1ccc(F)cc1Cl | – | – | – | – | – | – | – | – | – | – | – | – | – | – | – | – | – | Stability [1]: Stable; Activity (Hepatitis B virus [2]): Active
2 | CCOC(=O)C1=C(CN2CCOC[C@H]2C(=O)O)NC(c2nccs2)=N[C@H]1c1cccc(F)c1Cl | 4.1 L/kg | 624 ng·h/mL | 3.2 | 5.7 | 0.0008 µM | > 679 µg/mL | 2000 ng·h/mL | 0.02 | 3 h | 0.022 | 3.3 ×10⁻⁶ cm/s | 783 ng/mL | 0.42 | 1.8 | 125000 | 144% | > 100 µM | bioavailability [6]: 82%; clearance [16]: 66 mL/min/kg; AUC(0-inf) [17]: 253 ng·h/mL
3 | COC(=O)C1=C(CN2CCOC[C@H]2C(=O)O)NC(c2nccs2)=N[C@H]1c1ccc(F)c(F)c1C | 1.9 L/kg | 344 ng·h/mL | 27 | 5.7 | 0.002 µM | > 604 µg/mL | 9210 ng·h/mL | 0.054 | 1.4 h | 0.062 | 2.7 ×10⁻⁶ cm/s | 283 ng/mL | 0.44 | < 2.5 | >50000 | 56% | > 100 µM | bioavailability [6]: 30%; clearance [16]: 44 mL/min/kg; AUC(0-inf) [17]: 379 ng·h/mL
4 | CCOC(=O)C1=C(CN2CCOC[C@H]2C(=O)O)NC(c2nccs2)=N[C@H]1c1ccc(F)cc1Cl | – | – | – | – | 0.002 µM | – | – | – | – | – | – | – | – | – | – | 183% | > 100 µM | –
5 | COC(=O)C1=C(CN2CCOC[C@H]2C(=O)O)N=C(c2nccs2)N[C@H]1c1ccc(F)cc1Cl | 2.5 L/kg | 962 ng·h/mL | 12.3 | 5.8 | – | > 666 µg/mL | 11800 ng·h/mL | 0.057 | 1.5 h | 0.074 | 1.4 ×10⁻⁶ cm/s | 413 ng/mL | 0.06 | 1.8 | – | 111% | > 100 µM | TDI (Cytochrome P450 3A4 [22]): Not Active; inhibition (INH) [23]: Not Active; IC20 (hERG (KCNH2)): > 10 µM; Activity (Salmonella typhimurium): Non-Toxic; IC50 (Cytochrome P450 2D6): > 50 µM; IC50 (Cytochrome P450 2C9): > 50 µM; IC50 (Cytochrome P450 2C19): > 50 µM; IC50 (Cytochrome P450 1A2): > 50 µM; IC50 (Cytochrome P450 3A4 [24]): > 50 µM
6 | COC(=O)C1=C(CN2CCOC[C@H]2C(=O)O)NC(c2nc(C(F)(F)F)cs2)=N[C@H]1c1ccc(F)cc1Cl | – | – | – | – | 0.003 µM | – | – | – | – | – | – | – | – | – | >33333 | 72% | > 100 µM | –
7 | COC(=O)C1=C(CN2CCO[C@H](C)[C@H]2C(=O)O)NC(c2nccs2)=N[C@H]1c1ccc(F)cc1Cl | – | – | – | – | 0.007 µM | > 667 µg/mL | – | – | – | – | – | – | – | – | – | 81% | > 100 µM | –
